Assay: Toxicity liver stage against HepG2, at 10uM
Format: cell-based
Design: test concentration 10 uM, cell line HepG2-A16-CD81EGFP
Settings: human, HepG2-A16-CD81EGFP cells; read-out: INHIBITION
Summary of the method: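 Uninfected HepG2-A16-CD81EGFP cells, 3 × 10^3 per well, 1536-well, plated on prespotted compound at 10 μM final, parasite-free screening media added to match infected plates; puromycin 10 μM positive, DMSO 0.5% negative; run in parallel with 48 h PbLuc assay at 37 °C, 5% CO2; viability by CellTiter-Glo luminescence, normalized to controls.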

SMILES | cytotoxicity at 10 µM
CN1CC(C(=O)N(C)Cc2cc(-c3cccnc3)no2)NC1=O (stereo unspecified) | -3.08%
CC(CO)Nc1ccc(-c2nc(Cc3ccc(F)cc3)no2)cn1 (stereo unspecified) | -11.9%
CNc1nc2c(c(C(=O)N3CCCC3)n1)CN(C(=O)c1cccs1)CC2 | -112%
CCC1(CO)CCCN(C(=O)c2cc(COc3ccccc3F)[nH]n2)C1 (stereo unspecified) | 20.8%
CC1CCCN(Cc2cccc(C(=O)Nc3nccs3)c2)C1 (stereo unspecified) | -5.68%
CCc1nc(Cn2nc(C3CCNCC3)n(-c3ccccc3)c2=O)cs1 | -1.22%
Cc1nc(N(C)C)nc(NCCc2c[nH]cn2)c1C | 3.12%
O=C(NC1CC(=O)N(C2Cc3ccccc3C2)C1)c1csnn1 (stereo unspecified) | 2.96%
COCc1ccc(C(=O)N2CCN(CC3CC3)[C@@H]3CS(=O)(=O)C[C@@H]32)o1 | -15.5%
CC(C(=O)O)N1CC2(CCC1=O)CCN(CCSc1ccccc1)CC2 (stereo unspecified) | 2.57%
O=C(CN1CCN(c2ncccn2)[C@@H]2CS(=O)(=O)C[C@@H]21)N1CCCCC1 | -6.82%
COc1cccc(NC(=O)c2cc3c([nH]c2=O)CCCC3=O)c1 | -3.35%
CCCn1ncc(C(=O)N2CCCC(OCc3ccccn3)C2)c1C (stereo unspecified) | -0.2%
CC(=O)c1cc(CC(=O)NCc2ccc(F)cc2)cs1 | -18.7%
Cc1nccn1CCC1CCCCN1Cc1ccc(N(C)C)nc1 (stereo unspecified) | 21.3%
Cc1[nH]c(=O)[nH]c(=O)c1CN1CCCC(CCc2ccccc2)C1 (stereo unspecified) | -11.4%
CC(C)(C)c1nc(CN2CCCC2Cn2cncn2)no1 (stereo unspecified) | 1.93%
Cc1cc(C2CCCN(C(=O)CCc3cscn3)C2)n[nH]1 (stereo unspecified) | -0.939%
Cc1cc(C)n(CCN2CCOC(CNc3cccnn3)C2)n1 (stereo unspecified) | -3.2%

SMILES | cytotoxicity at 10 µM
CC(=O)N1CCCC1C(=O)NCCOc1cccc(F)c1 (stereo unspecified) | -7.81%
Cc1nn(C)c(C)c1C1CCCN1C(=O)CCc1ccco1 (stereo unspecified) | -21.5%
Cc1nc2ccnn2c(C)c1CCC(=O)N1CCN2CCCCC2C1 (stereo unspecified) | -8.82%
CC(C)(C)c1ncc(C(=O)NCCNc2ncccn2)s1 | -1.62%
Cc1nn(C)c(Cl)c1C1CCCN1C(=O)c1cccc(C#N)c1 (stereo unspecified) | -22%
Cc1nc2n(n1)CC(NCc1cnn(-c3ccccc3)n1)CC2 (stereo unspecified) | -3.69%
Cn1cnc2c1CCN(Cc1cccc(C(=O)N3CCCCC3)c1)C2 | -2.75%
CC(CO)NC(=O)Nc1ccc(S(C)(=O)=O)nc1 (stereo unspecified) | -10.2%
CC(=O)NCC1CCN(C(=O)CCOc2ccc(C(C)C)cc2)CC1 | -11.6%
Cn1cc(C2CCCN2Cc2csc(-c3ccccc3)n2)cn1 (stereo unspecified) | -2.48%
CN1CCOC(CNCc2ccc(OCc3ccccn3)cc2)C1 (stereo unspecified) | -13.4%
CC(C)c1nc(CN2CCOC(Cn3cccn3)C2)no1 (stereo unspecified) | -9.43%
Cc1cccc(N2CCN(C(=O)NC(C)c3nncn3C)CC2)c1 (stereo unspecified) | -6.13%
COCCOc1ncccc1C(=O)N1CCCCC1c1nccs1 (stereo unspecified) | -11.5%
COc1ccc(F)cc1C(=O)N1CCCC(CNS(C)(=O)=O)C1 (stereo unspecified) | -20%
O=C(NCCn1ccnc1)N1CCN(Cc2ccco2)CC1 | 3.94%
OC1(CN2CCOC(Cn3cccn3)C2)CCCCC1 (stereo unspecified) | -6.11%
Cc1nnc(NC(=O)NCc2ccnc(N(C)C)c2)s1 | -10.2%
Cc1cn2nc(N3CCCC3Cn3nc(C)nc3C)sc2n1 (stereo unspecified) | -14.6%

SMILES | cytotoxicity at 10 µM
Cc1cnn(CC2CCCN2C(=O)c2cc(C)nc3[nH]nc(C)c23)c1 (stereo unspecified) | -12.4%
COc1ccc(CN2CCCCC2Cn2nc(C)nc2C)cc1F (stereo unspecified) | -15%
CC(c1cccc(F)c1)N1CCN(Cc2nccn2C)CC1 (stereo unspecified) | -7.81%
c1ccc(-n2cc(CN3CCCC(Cn4cncn4)C3)nn2)cc1 (stereo unspecified) | 1.52%
Cc1cccc(C)c1NC(=O)CCNC(=O)c1ccoc1 | 3.03%
CCc1[nH]ncc1C(=O)N1CCCN(Cc2cnn(C)c2)CC1 | 1.71%
CCO[C@@H]1C[C@H]2CN(Cc3ccc(C)o3)CCN2C1 | -149%
Cc1ccc(CN2C[C@@H](N(C)C)[C@H]3OCCC[C@H]32)o1 | -136%
O=C(c1ccnnc1)N1CCN(Cc2cccnc2)c2ncccc2C1 | 0.121%
Cn1ccnc1CN1CCC(F)(F)C2(CCN(c3cnccn3)C2)C1 (stereo unspecified) | 16.4%
COC1COC2(CCN(Cc3ccc4c(c3)OCO4)CC2)C1 (stereo unspecified) | 0.729%
O=C(Nc1cnccn1)[C@@H]1C[C@H]2OCC[C@H]2N(Cc2ccsc2)C1 | -2.31%
Cc1cnc(N2CCC3(CCCCN3C)C2)nc1 (stereo unspecified) | 3.29%
Cc1ncsc1CN1C[C@H](OCC(C)C)[C@H]2OCCC[C@H]21 | -140%
c1cnc(NCc2cncc3c2CCN(Cc2cccs2)C3)nc1 | 7.33%
Cc1ccc(N2CCCC3(COCCN(c4ncccn4)C3)C2)nn1 (stereo unspecified) | -131%
CC(C)NC(=O)c1ccc2nnc(C3CN(C)CCN3C)n2c1 (stereo unspecified) | -139%
c1ccc(CN2Cc3nccn3CC(Cn3cncn3)C2)nc1 (stereo unspecified) | -141%

— ChEMBL document CHEMBL4513216, “Probing the Open Global Health Chemical Diversity Library for Multistage-Active Starting Points for Next-Generation Antimalarials” (ACS Infect Dis, 2020)
